ChEMBL document CHEMBL4477265, “Design and synthesis of cis-restricted benzimidazole and benzothiazole mimics of combretastatin A-4 as antimitotic agents with apoptosis inducing ability” (Bioorg Med Chem Lett, 2016)
The source made the active and inactive calls. No cut-off for these calls is given here.

How the values were obtained:
HeLa [1] = assay: Induction of inner mitochondrial membrane potential depolarization in isolated mitochondria from human HeLa cells at 40 to 60 nM after 48 hrs by JC-1 staining based fluorescence plate reader assay; assay type: functional
In short: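 Mitochondria isolated and incubated with JC-1 dye alongside treatment at 40 and 60 nM; red/green fluorescence emission ratio recorded as the index of inner membrane potential, with untreated mitochondria as control.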

HeLa [2] = assay: Cell cycle arrest in human HeLa cells assessed as accumulation at S phase at 60 nM after 48 hrs by propidium iodide staining based flow cytometry (reference value: 3.52%); assay type: functional
HeLa [3] = assay: Cell cycle arrest in human HeLa cells assessed as accumulation at G1 phase at 40 nM after 48 hrs by propidium iodide staining based flow cytometry (reference value: 73.28%); assay type: functional
HeLa [4] = assay: Cell cycle arrest in human HeLa cells assessed as accumulation at G2/M phase at 40 nM after 48 hrs by propidium iodide staining based flow cytometry (reference value: 17.56%); assay type: functional
HeLa [5] = assay: Cell cycle arrest in human HeLa cells assessed as accumulation at G0 phase at 60 nM after 48 hrs by propidium iodide staining based flow cytometry (reference value: 5.64%); assay type: functional
HeLa [6] = assay: Cell cycle arrest in human HeLa cells assessed as accumulation at S phase at 40 nM after 48 hrs by propidium iodide staining based flow cytometry (reference value: 3.52%); assay type: functional
A549 = assay: Antiproliferative activity against human A549 cells after 48 hrs by sulforhodamine B assay; assay type: functional; settings: A549, 48 h
HeLa [7] = assay: Cell cycle arrest in human HeLa cells assessed as accumulation at G2/M phase at 60 nM after 48 hrs by propidium iodide staining based flow cytometry (reference value: 17.56%); assay type: functional
HeLa [8] = assay: Antiproliferative activity against human HeLa cells after 48 hrs by sulforhodamine B assay; assay type: functional
DU-145 = assay: Antiproliferative activity against human DU145 cells after 48 hrs by sulforhodamine B assay; assay type: functional; settings: DU-145, 48 h
HeLa [9] = assay: Cell cycle arrest in human HeLa cells assessed as accumulation at G0 phase at 40 nM after 48 hrs by propidium iodide staining based flow cytometry (reference value: 5.64%); assay type: functional
HeLa [10] = assay: Cell cycle arrest in human HeLa cells assessed as accumulation at G1 phase at 60 nM after 48 hrs by propidium iodide staining based flow cytometry (reference value: 73.28%); assay type: functional
HepG2 = assay: Antiproliferative activity against human HepG2 cells after 48 hrs by sulforhodamine B assay; assay type: functional; settings: HepG2, 48 h
HeLa [11] = assay: Induction of apoptosis in human HeLa cells assessed as caspase-3 activation using AFC-labeled caspase-3 substrate at 40 to 60 nM after 24 to 48 hrs by fluorescence plate reader assay relative to combretastatin A-4; assay type: functional
In short: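 HeLa cells exposed at 40 and 60 nM; caspase-3 and caspase-9 activity measured fluorimetrically with conjugated caspase substrates at two time points.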

Tubulin = Tubulin (Sus scrofa, UniProt P02554+P02550); assay: Inhibition of porcine brain tubulin polymerization measured at 1 min interval for 1 hr by fluorescence plate reader assay
HeLa [12] = assay: Cell cycle arrest in human HeLa cells assessed as accumulation at G2/M phase after 48 hrs by propidium iodide staining based flow cytometry; assay type: functional
Tubulin (Homo sapiens) = Tubulin (Homo sapiens) (UniProt P68371+Q9H4B7+P0DPH7+P68366+Q13509+Q71U36+P04350+Q3ZCM7+P07437+P68363+Q9BQE3+Q6PEY2+Q13885+Q9BVA1+Q9BUF5); assay: Inhibition of tubulin polymerization in human HeLa cells assessed as induction of microtubule disruption at 60 nM after 48 hrs by confocal microscopic analysis; assay type: cell-based
In short: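 HeLa cells grown on sterile cover slips, exposed 48 h at 60 nM, immunostained with α-tubulin antibody; microtubule network organization examined by confocal imaging.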

HeLa [13] = assay: Induction of apoptosis in human HeLa cells assessed as caspase-9 activation using AFC-labeled substrate at 40 to 60 nM after 24 to 48 hrs by fluorescence plate reader assay relative to combretastatin A-4
Tubulin (Sus scrofa) = Tubulin (Sus scrofa) (UniProt P02554+P02550); assay: Inhibition of porcine brain tubulin polymerization at 3 uM measured at 1 min interval for 1 hr by fluorescence plate reader assay relative to control
In short: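 Tubulin polymerization followed by fluorescence (excitation 360 nm, emission 420 nm) over 1 h at 37 °C, test agents at 3 μM; inhibition expressed as percentage of polymerization versus untreated control.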

Sequence of Tubulin (Sus scrofa) (P02550 whole entry, looked up): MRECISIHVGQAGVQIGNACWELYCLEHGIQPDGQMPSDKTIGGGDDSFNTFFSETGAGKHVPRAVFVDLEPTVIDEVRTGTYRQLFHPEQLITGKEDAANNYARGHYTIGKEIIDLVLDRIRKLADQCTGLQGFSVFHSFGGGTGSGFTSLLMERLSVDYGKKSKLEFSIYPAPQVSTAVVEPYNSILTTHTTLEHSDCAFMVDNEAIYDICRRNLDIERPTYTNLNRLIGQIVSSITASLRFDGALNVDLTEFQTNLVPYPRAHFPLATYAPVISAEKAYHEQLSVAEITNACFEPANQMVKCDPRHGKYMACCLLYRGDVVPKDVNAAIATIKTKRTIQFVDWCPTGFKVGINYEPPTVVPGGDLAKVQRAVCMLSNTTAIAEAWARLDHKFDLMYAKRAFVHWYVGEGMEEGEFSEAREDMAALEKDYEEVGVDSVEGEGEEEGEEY
Sequence of Tubulin (Sus scrofa) (P02554 whole entry, looked up): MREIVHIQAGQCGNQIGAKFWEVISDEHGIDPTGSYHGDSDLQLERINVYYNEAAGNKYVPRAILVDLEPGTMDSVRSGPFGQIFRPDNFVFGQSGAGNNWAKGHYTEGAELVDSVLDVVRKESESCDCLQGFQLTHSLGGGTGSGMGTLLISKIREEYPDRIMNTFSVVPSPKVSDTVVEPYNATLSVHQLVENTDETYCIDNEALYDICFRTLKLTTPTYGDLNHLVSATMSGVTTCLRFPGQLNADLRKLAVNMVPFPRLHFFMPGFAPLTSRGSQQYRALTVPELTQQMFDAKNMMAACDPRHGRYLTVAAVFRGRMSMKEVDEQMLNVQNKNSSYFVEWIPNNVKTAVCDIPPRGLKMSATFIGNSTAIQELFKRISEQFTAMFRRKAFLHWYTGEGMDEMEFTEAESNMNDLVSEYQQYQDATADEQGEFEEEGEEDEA

| SMILES | GI50 (A549) | GI50 (HeLa [8]) | GI50 (DU-145) | GI50 (HepG2) | further results |
| --- | --- | --- | --- | --- | --- |
| COc1ccc(/C=C\c2cc(OC)c(OC)c(OC)c2)cc1O [COMBRETASTATIN A4] | 0.06 µM | 0.06 µM | 0.07 µM | 0.08 µM | Activity (HeLa [1]): Active; Activity (HeLa [2]): 16.44%; Activity (HeLa [3]): 17.92%; Activity (HeLa [4]): 38.87%; Activity (HeLa [5]): 24.78%; Activity (HeLa [6]): 17.34%; Activity (HeLa [7]): 41.48%; Activity (HeLa [9]): 25.87%; Activity (HeLa [10]): 17.29% |
| COc1cc2nc(-c3cccnc3-c3cc(OC)c(OC)c(OC)c3)[nH]c2cc1OC | 2.5 µM | 1.7 µM | 0.6 µM | 1.5 µM |  |
| COc1ccc2nc(-c3cccnc3-c3cc(OC)c(OC)c(OC)c3)sc2c1 | 0.13 µM | 0.06 µM | 0.18 µM | 0.26 µM | Activity (HeLa [1]): Active; fold change (FC) (HeLa [11]): 2; Activity (HeLa [2]): 14.3%; Activity (HeLa [3]): 51.22%; IC50 (Tubulin): 2.01 µM; Activity (HeLa [12]): Dose-dependent effect; Activity (HeLa [4]): 23.65%; Activity (HeLa [5]): 25.35%; Activity (HeLa [6]): 11.86%; Activity (HeLa [7]): 40.8%; inhibition (Tubulin (Homo sapiens)): Active; Activity (HeLa [9]): 13.27%; Activity (HeLa [10]): 19.54%; fold change (FC) (HeLa [13]): 2; inhibition (Tubulin (Sus scrofa)): 60.1% |
| COc1ccc(-c2ncccc2-c2nc3ccc(Cl)cc3[nH]2)cc1 |  |  | 34.7 µM |  |  |
| COc1ccc(S(=O)(=O)Nc2cccnc2Nc2ccc(O)cc2)cc1 [ABT-751] | 1.8 µM | 4.8 µM | 1.2 µM | 2.8 µM |  |
| FC(F)(F)c1ccc(Cl)c(-c2ncccc2-c2nc3ccccc3s2)c1 | 7.41 µM | 4.89 µM | 5.49 µM | 15 µM |  |
| COc1ccc(-c2ncccc2-c2nc3cc(OC)c(OC)cc3[nH]2)cc1OC | 7.9 µM | 7.7 µM | 4.19 µM | 1.9 µM |  |
| COc1ccc2nc(-c3cccnc3-c3cc(OC)c(OC)c(OC)c3)[nH]c2c1 | 1.5 µM | 5 µM | 0.29 µM | 0.84 µM |  |
| COc1ccc2nc(-c3cccnc3-c3ccc(OC)c(OC)c3)sc2c1 | 1.7 µM | 6.2 µM | 6.8 µM | 2.2 µM |  |
| COc1ccc2nc(-c3cccnc3-c3cc(C(F)(F)F)ccc3Cl)[nH]c2c1 | 0.75 µM | 0.15 µM | 0.21 µM | 0.76 µM |  |
| COc1ccc(-c2ncccc2-c2nc3ccc(OC)cc3[nH]2)cc1 |  |  | 19.6 µM |  |  |
| COc1cc(-c2ncccc2-c2nc3ccccc3[nH]2)cc(OC)c1OC | 4.5 µM | 2.6 µM | 14.6 µM | 3.5 µM |  |
| COc1ccc(-c2ncccc2-c2nc3cc(OC)c(OC)cc3[nH]2)cc1 | 19.5 µM | 21.4 µM |  | 42.5 µM |  |
| COc1cc(-c2ncccc2-c2nc3ccccc3s2)cc(OC)c1OC | 3.2 µM | 4.8 µM | 4.1 µM | 3.5 µM |  |
| COc1ccc(-c2ncccc2-c2nc3ccc(OC)cc3s2)cc1 | 13.3 µM | 8.1 µM |  |  |  |
| COc1ccc2nc(-c3cccnc3-c3ccc(C(F)(F)F)cc3)[nH]c2c1 | 38.2 µM |  | 32.1 µM |  |  |
| COc1ccc2nc(-c3cccnc3-c3ccc(C(F)(F)F)cc3)sc2c1 | 17 µM | 15.7 µM |  |  |  |
| FC(F)(F)c1ccc(-c2ncccc2-c2nc3ccc(Cl)cc3[nH]2)cc1 | 18.4 µM | 15.8 µM |  |  |  |
| COc1ccc(-c2ncccc2-c2nc3ccccc3s2)cc1OC | 0.2 µM | 1.8 µM | 3.6 µM | 0.7 µM |  |
| FC(F)(F)c1ccc(-c2ncccc2-c2nc3ccc(Cl)cc3s2)cc1 | 19.5 µM | 20.4 µM |  | 32.5 µM |  |
| COc1ccc(-c2ncccc2-c2nc3cc(OC)c(OC)cc3s2)cc1 | 59.1 µM | 11.3 µM |  | 30.9 µM |  |
| COc1cc2nc(-c3cccnc3-c3cc(OC)c(OC)c(OC)c3)sc2cc1OC | 0.5 µM | 1.6 µM | 0.6 µM | 0.5 µM |  |
| COc1ccc(-c2ncccc2-c2nc3cc(OC)c(OC)cc3s2)cc1OC | 7.58 µM | 13.5 µM | 5.91 µM | 1.2 µM |  |
| COc1ccc(-c2ncccc2-c2nc3ccc(Cl)cc3s2)cc1 | 7.9 µM | 7.7 µM | 0.19 µM | 3.9 µM |  |
| FC(F)(F)c1ccc(Cl)c(-c2ncccc2-c2nc3ccc(Cl)cc3s2)c1 | 1.5 µM | 5.8 µM |  | 1.2 µM |  |
| COc1ccc(-c2ncccc2-c2nc3ccccc3[nH]2)cc1OC |  |  | 5.8 µM | 12.4 µM |  |
| COc1ccc2nc(-c3cccnc3-c3ccc(OC)c(OC)c3)[nH]c2c1 | 27.6 µM | 16.6 µM | 12 µM | 44.8 µM |  |
| COc1ccc2nc(-c3cccnc3-c3cc(C(F)(F)F)ccc3Cl)sc2c1 | 0.091 µM | 0.04 µM | 0.052 µM | 0.079 µM | Activity (HeLa [1]): Active; fold change (FC) (HeLa [11]): 2; Activity (HeLa [2]): 10.3%; Activity (HeLa [3]): 43%; IC50 (Tubulin): 1.91 µM; Activity (HeLa [12]): Dose-dependent effect; Activity (HeLa [4]): 24.26%; Activity (HeLa [5]): 20.47%; Activity (HeLa [6]): 24.62%; Activity (HeLa [7]): 54.05%; inhibition (Tubulin (Homo sapiens)): Active; Activity (HeLa [9]): 8.13%; Activity (HeLa [10]): 15.19%; fold change (FC) (HeLa [13]): 2; inhibition (Tubulin (Sus scrofa)): 68.3% |
